From ChEMBL document CHEMBL4406810, “Modifications on the Amino-3,5-dicyanopyridine Core To Obtain Multifaceted Adenosine Receptor Ligands with Antineuropathic Activity” (J Med Chem, 2019)
Activity calls are given as the source filed them.

Tests used:
CHO = test: Effect on cAMP level in wild-type CHO cells at 0.001 to 1 uM by alphascreen assay; type: functional, cell-based; details: Cricetulus griseus
Outline: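 Compounds at 1 nM to 1 µM final concentrations. cAMP quantified with AlphaScreen kit. Four independent experiments, each in triplicate.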

Adenosine receptor A1 [1] = molecular target: T1, Adenosine receptor A1 (Homo sapiens, UniProt P30542); test: Displacement of [3H]DPCPX from human A1AR expressed in CHO cell membranes measured after 90 mins by scintillation counting method
T1 sequence (P30542 whole entry): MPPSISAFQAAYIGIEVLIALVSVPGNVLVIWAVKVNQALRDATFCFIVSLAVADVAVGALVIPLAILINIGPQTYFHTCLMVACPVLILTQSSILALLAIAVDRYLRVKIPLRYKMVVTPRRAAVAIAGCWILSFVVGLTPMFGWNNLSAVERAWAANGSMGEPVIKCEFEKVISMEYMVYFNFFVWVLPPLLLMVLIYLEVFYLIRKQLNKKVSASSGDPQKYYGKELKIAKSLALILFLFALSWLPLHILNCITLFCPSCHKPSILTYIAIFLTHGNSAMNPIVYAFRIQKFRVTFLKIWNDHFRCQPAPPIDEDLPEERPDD
Outline: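 Nonspecific binding with 1 µM DPCPX. GF/B filtration and scintillation counting. Ki by Cheng–Prusoff. Inhibition % at 1 µM. Four experiments in triplicate.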

Adenosine receptor A2a [2] = molecular target: T2, Adenosine receptor A2a (Homo sapiens, UniProt P29274); test: Displacement of [3H]ZM241385 from human A2AR expressed in CHO cell membranes at 1 uM measured after 60 mins by scintillation counting method relative to control
T2 sequence (P29274 whole entry): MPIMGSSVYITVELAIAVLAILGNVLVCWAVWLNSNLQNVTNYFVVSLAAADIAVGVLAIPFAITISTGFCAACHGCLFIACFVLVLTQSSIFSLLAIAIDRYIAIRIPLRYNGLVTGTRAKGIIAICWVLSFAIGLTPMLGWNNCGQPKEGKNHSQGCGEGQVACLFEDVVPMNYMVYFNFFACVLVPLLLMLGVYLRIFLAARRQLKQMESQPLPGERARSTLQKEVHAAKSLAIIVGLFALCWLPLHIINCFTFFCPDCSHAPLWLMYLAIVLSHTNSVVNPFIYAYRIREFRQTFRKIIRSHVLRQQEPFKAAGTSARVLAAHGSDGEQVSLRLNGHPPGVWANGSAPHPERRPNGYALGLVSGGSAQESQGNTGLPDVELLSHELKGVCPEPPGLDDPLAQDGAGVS
Outline: (§1)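 Nonspecific binding defined with 1 µM ZM241385. Filtered on GF/B, scintillation counted. Ki by Cheng–Prusoff. Percent inhibition at 1 µM. Four experiments in triplicate.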

[3] = molecular target: T3, Adenosine receptor A3 (Homo sapiens) (UniProt P0DMS8); test: Displacement of [125I]ABMECA from human A3R expressed in CHO cell membranes at 1 uM measured after 120 mins by scintillation counting method relative to control
T3 sequence (whole entry): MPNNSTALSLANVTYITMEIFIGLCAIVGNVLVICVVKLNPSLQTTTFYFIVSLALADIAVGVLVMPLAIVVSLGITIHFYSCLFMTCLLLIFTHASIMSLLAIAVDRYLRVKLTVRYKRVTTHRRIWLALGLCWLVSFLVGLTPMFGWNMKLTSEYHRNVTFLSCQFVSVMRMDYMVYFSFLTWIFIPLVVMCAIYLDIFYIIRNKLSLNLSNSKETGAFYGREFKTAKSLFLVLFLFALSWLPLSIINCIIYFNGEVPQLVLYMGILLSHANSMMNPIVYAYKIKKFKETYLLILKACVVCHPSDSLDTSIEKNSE
Outline: (§2)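 Nonspecific binding with 1 µM AB-MECA. GF/B filtration and counting. Ki via Cheng–Prusoff. Percent inhibition at 1 µM. Four experiments in triplicate.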

Adenosine receptor A2b [4] = molecular target: T4, Adenosine receptor A2b (Homo sapiens, UniProt P29275); test: Agonist activity at human A2B expressed in CHO cells assessed as stimulation of cAMP production by alphascreen assay; type: functional, cell-based
T4 sequence (P29275 whole entry): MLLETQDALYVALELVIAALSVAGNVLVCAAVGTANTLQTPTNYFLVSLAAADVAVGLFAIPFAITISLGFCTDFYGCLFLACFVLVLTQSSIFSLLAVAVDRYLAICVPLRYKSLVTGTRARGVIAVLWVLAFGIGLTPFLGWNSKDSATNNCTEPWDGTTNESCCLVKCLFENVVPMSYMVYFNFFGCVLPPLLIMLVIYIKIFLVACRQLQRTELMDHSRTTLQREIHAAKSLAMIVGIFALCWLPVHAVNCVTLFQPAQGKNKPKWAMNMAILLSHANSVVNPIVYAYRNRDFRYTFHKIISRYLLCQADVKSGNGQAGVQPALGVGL
Outline: (§3)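 Compounds tested alone at final 1 nM to 1 µM. cAMP measured by AlphaScreen. Efficacy taken at 1 µM relative to NECA 1 µM (=100%). Four independent experiments in triplicate.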

[5] = molecular target: T5, Adenosine receptor A2b (Homo sapiens) (UniProt P29275); test: Agonist activity at human A2B expressed in CHO cells assessed as stimulation of cAMP production at 1 uM by alphascreen assay relative to NECA; type: functional, cell-based; outline: as §3
T5 sequence (whole entry): T4 sequence (P29275 whole entry)

Adenosine receptor A1 [6] = molecular target: T1, Adenosine receptor A1; test: Antagonist activity at human A1AR expressed in CHO cells assessed as suppression of CCPA-induced inhibition of forskolin-stimulated cAMP production by alphascreen assay; type: functional, cell-based
Outline: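 hA1 CHO cells in HBSS with HEPES, Ro 20-1724 (phosphodiesterase inhibitor), BSA and adenosine deaminase. Forskolin 5 µM with CCPA 1 nM. […] AlphaScreen detection. IC50 and Emax by sigmoid fit. Four independent experiments in triplicate.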

Adenosine receptor A2a [7] = molecular target: T2, Adenosine receptor A2a; test: Displacement of [3H]ZM241385 from human A2AR expressed in CHO cell membranes measured after 60 mins by scintillation counting method; outline: as §1
Adenosine receptor A2b [8] = molecular target: T4, Adenosine receptor A2b; test: Antagonist activity at human A2BR expressed in CHO cells assessed as inhibition of NECA-stimulated cAMP production by alphascreen assay; type: functional, cell-based
Outline: (§4)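 Compounds added at 1 nM to 1 µM final, with percent inhibition read at 1 µM. AlphaScreen cAMP read-out. IC50 by sigmoid non-linear regression. Four independent experiments in triplicate.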

Adenosine receptor A1 [9] = molecular target: T1, Adenosine receptor A1; test: Inverse agonist activity at human A1AR expressed in CHO cells assessed as increase in forskolin-stimulated cAMP production by alphascreen assay; type: functional, cell-based
Outline: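 Compounds at 1 nM to 1 µM. cAMP rise measured by AlphaScreen. EC50 from sigmoid fit. Four independent experiments in triplicate.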

[10] = molecular target: T6, Adenosine receptor A1 (Homo sapiens) (UniProt P30542); test: Inverse agonist activity at human A1AR expressed in CHO cells assessed as increase in forskolin-stimulated cAMP production by alphascreen assay relative to DPCPX; type: functional, cell-based
T6 sequence (whole entry): T1 sequence (P30542 whole entry)
Outline: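 Compounds at 1 nM to 1 µM. cAMP rise measured by AlphaScreen. EC50 from sigmoid fit. […] Four independent experiments in triplicate.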

Adenosine receptor A2a [11] = molecular target: T2, Adenosine receptor A2a; test: Antagonist activity at human A2AR expressed in CHO cells assessed as inhibition of CGS21680-stimulated cAMP production by alphascreen assay; type: functional, cell-based
Mus musculus [12] = test: (§5) Antinociceptive activity in CD-1 albino mouse model of oxaliplatin-induced neuropathic pain assessed as increase in licking latency at 0.01 to 0.3 mg/kg, po treated on day 15 post oxaliplatin treatment and measured at 15 to 45 mins post dose by cold plate test; type: functional, organism-based
Outline: (§6)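 Male CD-1 mice (22–25 g) given oxaliplatin 2.4 mg/kg i.p. in 5% glucose on days 1-2, 5-9 and 12-14. On day 15, single oral dose (test compounds in 1% CMC). Cold plate at 4 °C, latency to paw licking or lifting, 60 s cut-off, read 15–60 min post dose. 10 mice/group in two sets. ANOVA with Bonferroni.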

Mus musculus [13] = test: as §5, with “at” for “at 0.01 to”, “60” for “45”, “dose in presence of nonspecific nAChR antagonist mecamylamine” for “dose”; type: functional, organism-based
Outline: (§7)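 Oxaliplatin neuropathy in male CD-1 mice (2.4 mg/kg i.p., 10 injections, days 1-14). Day 15: mecamylamine 2 mg/kg i.p. or methyllycaconitine 6 mg/kg i.p. given 15 min before the oral dose. Cold plate (4 °C) licking/lifting latency with 60 s cut-off, measured over time after dosing. 10 mice/group, two sets.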

Mus musculus [14] = test: as §5, with “at” for “at 0.01 to”, “60” for “45”, “dose in presence of alpha7 nAChR antagonist methyllycaconitine” for “dose”; type: functional, organism-based; outline: as §7
Adenosine receptor A3 = molecular target: T7, Adenosine receptor A3 (Homo sapiens, UniProt P0DMS8); test: Displacement of [125I]ABMECA from human A3R expressed in CHO cell membranes measured after 120 mins by scintillation counting method; outline: as §2
T7 sequence (P0DMS8 whole entry): T3 sequence (whole entry)

[15] = molecular target: T5, Adenosine receptor A2b (Homo sapiens); test: Antagonist activity at human A2BR expressed in CHO cells assessed as inhibition of NECA-stimulated cAMP production at 1 uM by alphascreen assay relative to control; type: functional, cell-based; outline: as §4
Mus musculus [16] = test: Antinociceptive activity in CD-1 albino mouse model of oxaliplatin-induced neuropathic pain assessed as increase in licking latency at 0.1 to 0.3 mg/kg, po treated on day 15 post oxaliplatin treatment and measured at 30 to 60 mins post dose by cold plate test; type: functional, organism-based; outline: as §6
[17] = Half life in human plasma at 1 uM by LC-MS/MS analysis; type: ADME, cell-free
Outline: (§8)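 Analyte spiked at 1 µM into human plasma or heparinized Sprague-Dawley male rat plasma (or PBS). Incubated at 37°C for 0, 30, 60, 120 min in triplicate. Internal standard added, centrifuged, dried, reconstituted. Quantified by LC-MS/MS (ESI negative, MRM) against a 0–1 µM calibration. Half-life from concentration-time profile.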

Mus musculus [18] = test: Antinociceptive activity in CD-1 albino mouse model of oxaliplatin-induced neuropathic pain assessed as increase in licking latency at 0.1 to 0.3 mg/kg, po treated on day 15 post oxaliplatin treatment and measured at 15 to 45 mins post dose by cold plate test; type: functional, organism-based; outline: as §6
[19] = Half life in Sprague-Dawley rat plasma at 1 uM by LC-MS/MS analysis; type: ADME, cell-free; outline: as §8
Mus musculus [20] = test: (§9) Antinociceptive activity in CD-1 albino mouse model of oxaliplatin-induced neuropathic pain assessed as increase in licking latency at 10 mg/kg, po treated on day 15 post oxaliplatin treatment and measured at 15 to 60 mins post dose by cold plate test; type: functional, organism-based; outline: as §6
Mus musculus [21] = test: as §9, with “dose in presence of nonspecific nAChR antagonist mecamylamine” for “dose”; type: functional, organism-based; outline: as §7
Mus musculus [22] = test: Antinociceptive activity in CD-1 albino mouse model of oxaliplatin-induced neuropathic pain assessed as increase in licking latency at 1 mg/kg, po treated on day 15 post oxaliplatin treatment and measured at 15 to 60 mins post dose by cold plate test; type: functional, organism-based; outline: as §6
Mus musculus [23] = test: Antinociceptive activity in CD-1 albino mouse model of oxaliplatin-induced neuropathic pain assessed as increase in licking latency at 0.3 mg/kg, po treated on day 15 post oxaliplatin treatment and measured at 15 to 60 mins post dose by cold plate test; type: functional, organism-based; outline: as §6

Row | SMILES | Ki (Adenosine receptor A1 [1]) [nM] | inhibition [3] [%] | EC50 (Adenosine receptor A2b [4]) [nM] | Efficacy [5] [%] | Ki (Adenosine receptor A2a [7]) [nM] | EC50 (Adenosine receptor A1 [9]) [nM] | Emax [10] [%] | IC50 (Adenosine receptor A2a [11]) [nM] | Activity (CHO) | further results
1 | N#Cc1c(NC2CC2)nc(SCCO)c(C#N)c1-c1ccco1 | 89 | 30 | > 1000 | 4 | – | – | – | – | inactive | inhibition (Adenosine receptor A2a [2]): 30%; IC50 (Adenosine receptor A1 [6]): 118 nM
2 | CCOC(=O)C(C)c1cccc(C(=O)c2ccccc2)c1 (stereo not drawn) | – | – | – | – | – | – | – | – | – | half-life at 1 µM [17]: 1.67 h
3 | Cn1c(=O)c2c(ncn2C)n(C)c1=O | – | – | – | – | – | – | – | – | – | Activity (Mus musculus [20]): Active; Activity (Mus musculus [21]): inactive
4 | N#Cc1c(NCc2ccccc2)nc(SCCO)c(C#N)c1-c1ccco1 | 65 | 14 | > 1000 | 3 | 461 | – | – | – | inactive | IC50 (Adenosine receptor A1 [6]): 76 nM
5 | CCOC(=O)[C@H](CCc1ccccc1)N[C@@H](C)C(=O)N1CCC[C@H]1C(=O)O | – | – | – | – | – | – | – | – | – | half-life at 1 µM [19]: 0.367 h

Second part, led by results:

Row | Ki (Adenosine receptor A1 [1]) [nM] | inhibition [3] [%] | EC50 (Adenosine receptor A2b [4]) [nM] | Efficacy [5] [%] | Ki (Adenosine receptor A2a [7]) [nM] | EC50 (Adenosine receptor A1 [9]) [nM] | Emax [10] [%] | IC50 (Adenosine receptor A2a [11]) [nM] | SMILES | Activity (CHO) | further results
6 | 0.98 | 25 | > 1000 | 4 | 31 | 4.97 | 98 | 22 | N#Cc1c(N)nc(SCc2cccc(CO)c2)c(C#N)c1-c1ccco1 | inactive | IC50 (Adenosine receptor A2b [8]): 152 nM; Activity (Mus musculus [12]): Active; Activity (Mus musculus [13]): inactive; Activity (Mus musculus [14]): inactive
7 | 4.12 | – | > 1000 | 1 | 581 | 8.92 | 45 | – | N#Cc1c(N)nc(SCc2cccc(C(=O)O)c2)c(C#N)c1-c1ccco1 | inactive | Ki (Adenosine receptor A3): 611 nM; inhibition [15]: 12%; Activity (Mus musculus [16]): Active
8 | 7.22 | 26 | > 1000 | 7 | 68 | 1.43 | 35 | 313 | COC(=O)c1cccc(CSc2nc(N)c(C#N)c(-c3ccco3)c2C#N)c1 | inactive | inhibition [15]: 25%; Activity (Mus musculus [18]): Active; Activity (Mus musculus [13]): inactive; Activity (Mus musculus [14]): inactive; half-life at 1 µM [17]: ≥ 4 h; half-life at 1 µM [19]: ≥ 4 h
9 | 1.32 | – | > 1000 | 6 | 67 | 2.84 | 31 | 58 | N#Cc1c(N)nc(SCc2cccc(C(N)=O)c2)c(C#N)c1-c1ccco1 | inactive | Ki (Adenosine receptor A3): 326 nM; IC50 (Adenosine receptor A2b [8]): 13 nM; Activity (Mus musculus [22]): Active; Activity (Mus musculus [23]): inactive
